Laboratory results published in publication PMC9314948 (Diabetes, Obesity & Metabolism, 2022).
Values joined by “and” are separate entries in the source; they are usually repeats but may differ in a detail not shown here. Identical values can stand only once.

How the values were obtained:
obese women [1] = experiment: Study A: body weight, caloric intake and waist circumference; assay type: in vivo, human; conditions: not significant vs placebo (1.24%)
obese women [2] = experiment: Study B: caloric intake and body weight; assay type: in vivo, human
How it was run: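 Double-blind crossover in inpatient obese women with six randomized sequences of three 4-day regimens separated by 5-day washouts: placebo/placebo, 2.5/2.0 mg, or 2.5 mg/placebo, given SC 1 h before breakfast and lunch. Meals are weighed before and after eating, and snacks are allowed 18:00-midnight. Subjects are weighed each morning before breakfast in underwear or scrubs. ITT analysis uses MMRM for intake and ANCOVA for weight change, with two-sided p.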

[3] = Study A: accumulation of plasma bremelanotide concentration; assay type: in vivo, human; conditions: plasma 1 h after first dose of the day, SC 3 times daily
How it was run: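 Day 1 doses are 1.25 mg then 1.0 mg twice; later days are 2.5 mg then 2.0 mg twice. Plasma is sampled 1 h after the first daily dose on days 2, 8 and 15. Day 8/day 2 and day 15/day 2 ratios are computed, with accumulation defined as mean ratio 95% CI >1.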

[4] = Study B: pharmacokinetics of SC bremelanotide; assay type: in vivo, human; conditions: mean ± SD; for Cavg (D1) / Cmax (D1) / Cavg / RACC3.5 (ratio of day 4/day 1 concentrations 3.5 h postdose) / Tmax / Cmax: Study B; for Cmax (D1) / AUC(0-t) / Cmax: plasma; for Cavg: full dosing interval; for AUC(0-t): AUC0−3.5, Study B
How it was run: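 A further sample is taken on day 4 at 3.5 h postdose. Plasma levels are measured by HPLC-MS/MS and analysed non-compartmentally. RACC3.5 is the day 4/day 1 ratio at 3.5 h postdose.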

obese women [5] = experiment: Study A: adverse events; assay type: in vivo, human; conditions: across Study A and Study B, subjects receiving bremelanotide
How it was run: (§1)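 Treatment-emergent AEs, including SAEs, are recorded throughout both inpatient placebo-controlled, double-blind SC trials in premenopausal obese women, alongside vital signs, ECG, clinical laboratory tests and physical examination. The safety population is all randomized subjects given ≥1 dose.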

obese women [6] = experiment: Study B: adverse events; assay type: in vivo, human
How it was run: as §1

obese women [7] = experiment: Study A: blood pressure; assay type: in vivo, human; conditions: over the course of the study, also seen with placebo
How it was run: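 Study A, three-times-daily SC dosing for 15 days. Blood pressure is taken at screening, on the 2 days before dosing, on the day after dosing, and 15 min predose and 1 h postdose at each dose on days 1-15, with subjects seated ≥5 min. Continuation requires systolic <155 and diastolic <95 mmHg. Post- vs predose changes are summarized descriptively by visit and treatment.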

obese women [8] = experiment: Study B: blood pressure withdrawal criteria; assay type: in vivo, human; conditions: 2.5 mg/2.0 mg dosing regimen
How it was run: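 Crossover regimen of 2.5 mg SC 1 h before breakfast and 2.0 mg 1 h before lunch over a 4-day period. Blood pressure is measured daily pre- and postdose after ≥5 min seated. Subjects are withdrawn unless systolic <155 mmHg and diastolic <95 mmHg at all assessments.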

murine model = conditions: ref Palatin Technologies, Inc. data on file; cited from earlier work
rat model = conditions: ref Palatin Technologies, Inc. data on file; cited from earlier work
[9] = once-daily (2.5 mg/0 mg) SC, dose 1, n = 17-22
[10] = once-daily (2.5 mg/0 mg) SC, n = 17-22
[11] = twice-daily (2.5 mg/2.0 mg) SC, dose 1, n = 19-20
[12] = twice-daily (2.5 mg/2.0 mg) SC, n = 19-20
[13] = human, in vivo, sc, once-daily (2.5 mg/0 mg) SC, n = 17-22
[14] = human, in vivo, sc, twice-daily (2.5 mg/2.0 mg) SC, n = 19-20
[15] = once-daily (2.5 mg/0 mg) SC, 4-day period, n = 22
[16] = twice-daily (2.5 mg/2.0 mg) SC, 4-day period, n = 20

SMILES: CCCC[C@H](NC(C)=O)C(=O)N[C@H]1CC(=O)NCCCC[C@@H](C(=O)O)NC(=O)[C@H](Cc2c[nH]c3ccccc23)NC(=O)[C@H](CCCNC(=N)N)NC(=O)[C@@H](Cc2ccccc2)NC(=O)[C@H](Cc2c[nH]cn2)NC1=O [bremelanotide]
- Mean decrease in waist circumference from baseline to day 16 (obese women [1]): 1.63%
- Daily caloric intake versus placebo (obese women [2]; once or twice daily, all four treatment days, p < 0.001): significantly lower
- Weight loss after 4 days versus placebo (obese women [2]; once-daily (2.5 mg/0 mg) SC, p = .0805): numerically greater than weight loss observed in placebo‐treated subjects, but the difference did not reach statistical significance
- Mean weight loss from baseline after 4 days (obese women [2]; twice-daily (2.5 mg/2.0 mg) SC, ITT, placebo 0.9 kg, p < .001): 1.7 kg
- Mean ratio of day 8/day 2 bremelanotide concentrations [3]: 1.0
- Mean ratio of day 15/day 2 bremelanotide concentrations [3]: 1.1
- Cavg (D1) [4, 9]: 51.6 ± 10.1 ng/mL
- Cmax (D1) [4, 9]: 75.1 ± 16.1 ng/mL
- Cavg [4, 10]: 25.2 ± 4.7 ng/mL
- RACC3.5 (ratio of day 4/day 1 concentrations 3.5 h postdose) [4, 10]: 1.0 ± 0.3
- Tmax [4, 10]: 1.0 ± 0.3 h
- Cavg (D1) [4, 11]: 50.2 ± 9.4 ng/mL
- Cmax (D1) [4, 11]: 75.2 ± 16.3 ng/mL
- Cavg [4, 12]: 41.7 ± 9.3 ng/mL
- RACC3.5 (ratio of day 4/day 1 concentrations 3.5 h postdose) [4, 12]: 1.0 and 1.0 ± 0.1
- AUC(0-t) [4, 13]: 181 ± 35.4 ng·h/mL
- AUC(0-t) [4, 14]: 176 ± 32.6 ng·h/mL
- Cmax [4, 13]: 75.1 ± 16.1 ng/mL
- Cmax [4, 14]: 83.8 ± 15.6 ng/mL
- Tmax ([4]; human, in vivo, sc, t max (D1), once-daily (2.5 mg/0 mg) SC, dose 1, n = 17-22): 1 ± 0.3 h
- Tmax ([4]; human, in vivo, sc, t max (D1), twice-daily (2.5 mg/2.0 mg) SC, dose 1, n = 19-20): 0.9 ± 0.4 h
- Tmax ([4]; human, in vivo, sc, t max, twice-daily (2.5 mg/2.0 mg) SC, n = 19-20): 3.3 ± 2 h
- Subjects experiencing nausea (obese women [5]): 18% to 30
- AE leading to treatment discontinuation: Nausea (obese women [6]; [15]): 1 (4.5) n (%)
- AE leading to treatment discontinuation: Vomiting (obese women [6]; [15]): 1 (4.5) n (%)
- AE: Decreased appetite (obese women [6]; [15]): 2 (9.1) n (%)
- AE: Ephelides (obese women [6]; [15]): 0 n (%)
- AE: Feeling hot (obese women [6]; [15]): 2 (9.1) n (%)
- AE: Flatulence (obese women [6]; [15]): 1 (4.5) n (%)
- AE: Flushing (obese women [6]; [15]): 4 (18.2) n (%)
- AE: Headache (obese women [6]; [15]): 2 (9.1) n (%)
- AE: Injection site erythema (obese women [6]; [15]): 9 (40.9) n (%)
- AE: Injection site pain (obese women [6]; [15]): 7 (31.8) n (%)
- AE: Injection site pruritus (obese women [6]; [15]): 2 (9.1) n (%)
- AE: Injection site reaction (obese women [6]; [15]): 16 (72.7) n (%)
- AE: Injection site swelling (obese women [6]; [15]): 2 (9.1) n (%)
- AE: Libido increased (obese women [6]; [15]): 3 (13.6) n (%)
- AE: Nausea (obese women [6]; [15]): 4 (18.2) n (%)
- AE: Pigmentation disorder (obese women [6]; [15]): 6 (27.3) n (%)
- AE: Procedural dizziness (obese women [6]; [15]): 2 (9.1) n (%)
- AE: Skin hyperpigmentation (obese women [6]; [15]): 0 n (%)
- AE: Vessel puncture site haemorrhage (obese women [6]; [15]): 0 n (%)
- Subjects experiencing an AE leading to treatment discontinuation (obese women [6]; [15]): 2 (9.1) n (%)
- Subjects experiencing ≥1 AE (obese women [6]; [15]): 21 (95.5) n (%)
- Subjects experiencing ≥1 AE: Mild (obese women [6]; [15]): 21 (95.5) n (%)
- Subjects experiencing ≥1 AE: Moderate (obese women [6]; [15]): 4 (18.2) n (%)
- Subjects experiencing ≥1 AE: Severe (obese women [6]; [15]): 0 n (%)
- Subjects experiencing ≥1 treatment‐related AE (obese women [6]; [15]): 21 (95.5) n (%)
- Treatment‐related AE: Decreased appetite (obese women [6]; [15]): 2 (9.1) n (%)
- Treatment‐related AE: Ephelides (obese women [6]; [15]): 0 n (%)
- Treatment‐related AE: Feeling hot (obese women [6]; [15]): 2 (9.1) n (%)
- Treatment‐related AE: Flatulence (obese women [6]; [15]): 1 (4.5) n (%)
- Treatment‐related AE: Flushing (obese women [6]; [15]): 4 (18.2) n (%)
- Treatment‐related AE: Headache (obese women [6]; [15]): 2 (9.1) n (%)
- Treatment‐related AE: Injection site erythema (obese women [6]; [15]): 9 (40.9) n (%)
- Treatment‐related AE: Injection site pain (obese women [6]; [15]): 7 (31.8) n (%)
- Treatment‐related AE: Injection site pruritus (obese women [6]; [15]): 2 (9.1) n (%)
- Treatment‐related AE: Injection site reaction (obese women [6]; [15]): 16 (72.7) n (%)
- Treatment‐related AE: Injection site swelling (obese women [6]; [15]): 2 (9.1) n (%)
- Treatment‐related AE: Libido increased (obese women [6]; [15]): 3 (13.6) n (%)
- Treatment‐related AE: Nausea (obese women [6]; [15]): 4 (18.2) n (%)
- Treatment‐related AE: Pigmentation disorder (obese women [6]; [15]): 6 (27.3) n (%)
- Treatment‐related AE: Skin hyperpigmentation (obese women [6]; [15]): 0 n (%)
- Number of SAEs reported (in a single subject) (obese women [6]; once-daily bremelanotide, nausea, vomiting, hypersensitivity, dizziness, headache): Five
- AE leading to treatment discontinuation: Vomiting (obese women [6]; [16]): 1 (5.0) n (%)
- AE: Decreased appetite (obese women [6]; [16]): 0 n (%)
- AE: Ephelides (obese women [6]; [16]): 2 (10.0) n (%)
- AE: Feeling hot (obese women [6]; [16]): 0 n (%)
- AE: Flatulence (obese women [6]; [16]): 3 (15.0) n (%)
- AE: Flushing (obese women [6]; [16]): 3 (15.0) n (%)
- AE: Headache (obese women [6]; [16]): 4 (20.0) n (%)
- AE: Injection site erythema (obese women [6]; [16]): 5 (25.0) n (%)
- AE: Injection site pain (obese women [6]; [16]): 8 (40.0) n (%)
- AE: Injection site pruritus (obese women [6]; [16]): 3 (15.0) n (%)
- AE: Injection site reaction (obese women [6]; [16]): 20 (100) n (%)
- AE: Injection site swelling (obese women [6]; [16]): 2 (10.0) n (%)
- AE: Libido increased (obese women [6]; [16]): 2 (10.0) n (%)
- AE: Nausea (obese women [6]; [16]): 4 (20.0) n (%)
- AE: Pigmentation disorder (obese women [6]; [16]): 2 (10.0) n (%)
- AE: Procedural dizziness (obese women [6]; [16]): 0 n (%)
- AE: Skin hyperpigmentation (obese women [6]; [16]): 3 (15.0) n (%)
- AE: Vessel puncture site haemorrhage (obese women [6]; [16]): 2 (10.0) n (%)
- Subjects experiencing an AE leading to treatment discontinuation (obese women [6]; [16]): 1 (5.0) n (%)
- Subjects experiencing ≥1 AE (obese women [6]; [16]): 20 (100) n (%)
- Subjects experiencing ≥1 AE: Mild (obese women [6]; [16]): 20 (100) n (%)
- Subjects experiencing ≥1 AE: Moderate (obese women [6]; [16]): 1 (5.0) n (%)
- Subjects experiencing ≥1 AE: Severe (obese women [6]; [16]): 0 n (%)
- Subjects experiencing ≥1 SAE (obese women [6]; [16]): 0
- Subjects experiencing ≥1 treatment‐related AE (obese women [6]; [16]): 20 (100) n (%)
- Treatment‐related AE: Decreased appetite (obese women [6]; [16]): 0 n (%)
- Treatment‐related AE: Ephelides (obese women [6]; [16]): 2 (10.0) n (%)
- Treatment‐related AE: Feeling hot (obese women [6]; [16]): 0 n (%)
- Treatment‐related AE: Flatulence (obese women [6]; [16]): 2 (10.0) n (%)
- Treatment‐related AE: Flushing (obese women [6]; [16]): 3 (15.0) n (%)
- Treatment‐related AE: Headache (obese women [6]; [16]): 3 (15.0) n (%)
- Treatment‐related AE: Injection site erythema (obese women [6]; [16]): 5 (25.0) n (%)
- Treatment‐related AE: Injection site pain (obese women [6]; [16]): 8 (40.0) n (%)
- Treatment‐related AE: Injection site pruritus (obese women [6]; [16]): 3 (15.0) n (%)
- Treatment‐related AE: Injection site reaction (obese women [6]; [16]): 20 (100.0) n (%)
- Treatment‐related AE: Injection site swelling (obese women [6]; [16]): 2 (10.0) n (%)
- Treatment‐related AE: Libido increased (obese women [6]; [16]): 2 (10.0) n (%)
- Treatment‐related AE: Nausea (obese women [6]; [16]): 3 (15.0) n (%)
- Treatment‐related AE: Pigmentation disorder (obese women [6]; [16]): 2 (10.0) n (%)
- Treatment‐related AE: Skin hyperpigmentation (obese women [6]; [16]): 3 (15.0) n (%)
- Decrease from baseline in mean systolic blood pressure (obese women [7]): < 10%
- Subjects withdrawn while receiving the regimen (obese women [8]): No subjects
- Body weight (murine model): reduced
- Food intake (murine model): reduced
- Body weight (rat model): reduced
- Food intake (rat model): reduced
